Assay results taken from ChEMBL document CHEMBL4834416, “The Discovery of Novel ACA Derivatives as Specific TRPM2 Inhibitors that Reduce Ischemic Injury Both In Vitro and In Vivo” (J Med Chem, 2021).
pIC50: −log10 of the molar value. The source made the active and inactive calls. No cut-off for these calls is given here.

Tests used:
[1] = target: T1, Transient receptor potential cation channel subfamily M member 2 (Homo sapiens, UniProt O94759); assay: Inhibition of human TRPM2 expressed in HEK293T cells assessed as blocked of ADPR-activated current by whole cell patch clamp electrophysiology; format: cell-based
T1 sequence (O94759 whole entry): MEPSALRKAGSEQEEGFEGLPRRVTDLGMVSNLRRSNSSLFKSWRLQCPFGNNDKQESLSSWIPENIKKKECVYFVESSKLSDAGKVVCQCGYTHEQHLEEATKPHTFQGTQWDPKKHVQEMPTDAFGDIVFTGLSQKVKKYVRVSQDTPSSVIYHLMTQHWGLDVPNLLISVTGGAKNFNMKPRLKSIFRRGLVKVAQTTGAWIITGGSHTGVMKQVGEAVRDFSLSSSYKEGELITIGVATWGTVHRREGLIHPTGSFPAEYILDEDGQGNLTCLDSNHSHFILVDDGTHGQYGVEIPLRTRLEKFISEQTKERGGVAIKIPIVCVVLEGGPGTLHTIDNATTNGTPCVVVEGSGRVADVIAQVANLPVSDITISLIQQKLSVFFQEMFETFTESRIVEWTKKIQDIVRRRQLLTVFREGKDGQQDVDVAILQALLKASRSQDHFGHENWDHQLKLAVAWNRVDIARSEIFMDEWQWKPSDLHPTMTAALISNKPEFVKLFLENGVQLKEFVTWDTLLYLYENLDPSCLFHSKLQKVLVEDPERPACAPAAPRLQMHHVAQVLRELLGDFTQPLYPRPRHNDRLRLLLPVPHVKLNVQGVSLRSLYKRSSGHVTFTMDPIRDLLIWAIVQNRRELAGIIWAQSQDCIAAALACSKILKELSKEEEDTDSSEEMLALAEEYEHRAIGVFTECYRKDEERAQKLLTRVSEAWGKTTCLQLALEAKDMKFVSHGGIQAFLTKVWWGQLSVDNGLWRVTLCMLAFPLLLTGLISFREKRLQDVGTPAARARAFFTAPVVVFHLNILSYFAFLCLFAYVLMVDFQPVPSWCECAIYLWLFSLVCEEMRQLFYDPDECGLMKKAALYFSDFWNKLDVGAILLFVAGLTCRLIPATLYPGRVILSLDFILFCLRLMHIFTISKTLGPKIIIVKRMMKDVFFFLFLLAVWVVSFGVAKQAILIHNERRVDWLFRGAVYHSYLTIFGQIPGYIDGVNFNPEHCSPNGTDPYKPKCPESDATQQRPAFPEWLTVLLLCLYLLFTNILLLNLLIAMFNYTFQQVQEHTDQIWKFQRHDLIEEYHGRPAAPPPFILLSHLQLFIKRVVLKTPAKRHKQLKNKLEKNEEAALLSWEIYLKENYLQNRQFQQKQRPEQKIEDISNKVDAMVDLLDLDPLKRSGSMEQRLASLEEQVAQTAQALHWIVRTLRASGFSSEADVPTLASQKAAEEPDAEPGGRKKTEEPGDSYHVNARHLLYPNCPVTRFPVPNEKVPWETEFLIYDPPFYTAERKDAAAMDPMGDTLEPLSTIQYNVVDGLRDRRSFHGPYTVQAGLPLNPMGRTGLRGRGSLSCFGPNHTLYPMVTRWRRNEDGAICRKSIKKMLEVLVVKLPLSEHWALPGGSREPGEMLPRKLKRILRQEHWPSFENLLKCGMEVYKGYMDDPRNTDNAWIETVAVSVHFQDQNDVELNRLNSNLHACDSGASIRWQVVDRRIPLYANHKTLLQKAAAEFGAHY

[2] = system: SH-SY5Y; assay: Cytotoxicity against human SH-SY5Y cells assessed as toxicity at 30 uM incubated for 24 hrs by CCK-8 assay; format: cell-based
Summary of the method: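 SH-SY5Y cells were seeded at 2 × 10⁴ per well and grown 12 h at 37 °C. They were then treated with compound (1–30 μM) under normoxic, normal-glucose conditions for 24 h. CCK-8 (10%) was added for 2 h at 37 °C and OD450 read. Viability was taken relative to untreated control after blank subtraction, with three replicate wells.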

[3] = target: Transient receptor potential cation channel subfamily M member 8 (Homo sapiens, UniProt Q7Z2W7); assay: Inhibition of human TRPM8 expressed in HEK293T cells assessed as blocked of menthol-activated current at 10 uM by whole cell patch clamp electrophysiology relative to control; format: cell-based
Chain of Transient receptor potential cation channel subfamily M member 8 (Q7Z2W7 whole entry, looked up, the tested form may be a part): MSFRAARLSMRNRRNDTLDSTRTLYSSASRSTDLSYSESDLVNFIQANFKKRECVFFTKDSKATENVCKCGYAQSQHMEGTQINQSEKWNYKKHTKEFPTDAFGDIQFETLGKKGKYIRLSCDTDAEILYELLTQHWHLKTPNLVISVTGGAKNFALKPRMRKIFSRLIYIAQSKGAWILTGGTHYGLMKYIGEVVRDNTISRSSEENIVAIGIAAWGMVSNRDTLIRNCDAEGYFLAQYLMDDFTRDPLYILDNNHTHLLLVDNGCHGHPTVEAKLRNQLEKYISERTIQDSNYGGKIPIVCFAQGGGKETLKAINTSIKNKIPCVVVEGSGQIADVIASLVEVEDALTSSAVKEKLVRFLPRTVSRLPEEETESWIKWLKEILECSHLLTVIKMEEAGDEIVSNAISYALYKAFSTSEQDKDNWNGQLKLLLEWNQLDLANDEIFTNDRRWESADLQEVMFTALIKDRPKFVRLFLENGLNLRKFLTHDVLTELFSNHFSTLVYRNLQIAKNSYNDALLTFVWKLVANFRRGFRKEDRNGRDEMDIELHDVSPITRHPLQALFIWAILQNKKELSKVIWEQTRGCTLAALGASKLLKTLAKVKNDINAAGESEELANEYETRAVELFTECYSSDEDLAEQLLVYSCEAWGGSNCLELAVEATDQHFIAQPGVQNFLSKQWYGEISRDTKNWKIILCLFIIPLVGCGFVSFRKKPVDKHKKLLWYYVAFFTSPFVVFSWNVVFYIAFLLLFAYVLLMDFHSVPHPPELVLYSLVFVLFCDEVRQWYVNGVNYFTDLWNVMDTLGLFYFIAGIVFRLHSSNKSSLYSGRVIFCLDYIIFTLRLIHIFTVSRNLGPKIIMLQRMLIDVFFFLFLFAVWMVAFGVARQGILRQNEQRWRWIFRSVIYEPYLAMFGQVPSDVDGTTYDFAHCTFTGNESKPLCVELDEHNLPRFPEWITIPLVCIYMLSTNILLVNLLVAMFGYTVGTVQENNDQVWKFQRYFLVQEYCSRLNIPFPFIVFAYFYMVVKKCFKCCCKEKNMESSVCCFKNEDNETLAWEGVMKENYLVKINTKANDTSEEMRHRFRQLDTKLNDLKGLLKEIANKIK
Summary of the method: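 Whole-cell patch clamp was run at room temperature on HEK293T cells transiently cotransfected with human TRPM8 plus GFP, 24–48 h before recording. ECS was 145 NaCl, 5.6 KCl, 2 MgCl₂, 1.2 CaCl₂, 10 HEPES, pH 7.2. Current was activated with 1 mM menthol, and compound was perfused at least 60 s after it stabilized. Inhibition was calculated relative to stable agonist current minus residual current; n = 3–6.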

[4] = target: T2, Phospholipase A2 (Homo sapiens, UniProt P04054); assay: Inhibition of PLA2 (unknown origin) using soybean phosphatidylcholine as substrate at 10 uM preincubated for 30 mins followed incubated for 60 mins after substrate addition by microplate reader relative to control
T2 sequence (P04054 23-148 limits assumed): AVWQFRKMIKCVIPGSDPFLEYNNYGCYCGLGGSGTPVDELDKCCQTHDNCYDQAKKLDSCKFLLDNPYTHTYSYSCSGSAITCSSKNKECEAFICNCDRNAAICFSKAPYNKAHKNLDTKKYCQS
Summary of the method: (§1)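 PLA2 (4 μg/L in PBS) was preincubated 30 min at 37 °C with inhibitor in 125 mM Tris. Substrate was then added for 60 min: soybean phosphatidylcholine with Tris, CaCl₂, sodium deoxycholate and 0.5% Triton X-100. Liberated free fatty acids were quantified colorimetrically at OD550. Results are % inhibition versus enzyme without inhibitor, n = 3.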

[5] = target: T2, Phospholipase A2; assay: Inhibition of PLA2 (unknown origin) using soybean phosphatidylcholine as substrate at 3 uM preincubated for 30 mins followed incubated for 60 mins after substrate addition by microplate reader relative to control; summary of the method: as §1
[6] = system: SH-SY5Y; assay: Neuroprotective activity against oxygen glucose deprivation/reperfusion-induced cell death in human SH-SY5Y cells assessed as cell viability at 3 uM […] by CCK8 assay relative to control; format: functional
[7] = system: SH-SY5Y; assay: Neuroprotective activity against oxygen glucose deprivation/reperfusion-induced cell death in human SH-SY5Y cells assessed as cell viability at 0.3 uM […] for 12 hrs by CCK8 assay relative to control; format: functional; details: read-out: Activity
[8] = system: SH-SY5Y; assay: Neuroprotective activity against oxygen glucose deprivation/reperfusion-induced cell death in human SH-SY5Y cells assessed as cell viability at 1 to 30 uM […] by CCK8 assay relative to control; format: functional; details: dose 1-30 µM
[9] = Half life in C57BL/6 mouse plasma at 3 mg/kg, iv by LC-MS/MS analysis; format: ADME, organism-based
[10] = Cmax in C57BL/6 mouse plasma at 3 mg/kg, iv by LC-MS/MS analysis; format: ADME, organism-based; design: route intravenous, dose 3 mg/kg
[11] = Half life in C57BL/6 mouse plasma at 100 mg/kg, IG by LC-MS/MS analysis; format: ADME, organism-based; details: po
[12] = Cmax in C57BL/6 mouse plasma at 100 mg/kg, IG by LC-MS/MS analysis; format: ADME, organism-based; design: route […], dose 100 mg/kg; details: po
[13] = Half life in C57BL/6 mouse plasma at 0.3 mg/kg, iv by LC-MS/MS analysis; format: ADME, organism-based
[14] = Half life in C57BL/6 mouse plasma at 1 mg/kg, iv by LC-MS/MS analysis; format: ADME, organism-based
[15] = Half life in C57BL/6 mouse plasma at 10 mg/kg, IG by LC-MS/MS analysis; format: ADME, organism-based; details: po
[16] = Tmax in C57BL/6 mouse plasma at 0.3 mg/kg, iv by LC-MS/MS analysis; format: ADME, organism-based
[17] = Tmax in C57BL/6 mouse plasma at 1 mg/kg, iv by LC-MS/MS analysis; format: ADME, organism-based
[18] = Tmax in C57BL/6 mouse plasma at 10 mg/kg, IG by LC-MS/MS analysis; format: ADME, organism-based; details: po
[19] = Cmax in C57BL/6 mouse plasma at 0.3 mg/kg, iv by LC-MS/MS analysis; format: ADME, organism-based; design: route intravenous, dose 0.3 mg/kg
[20] = Cmax in C57BL/6 mouse plasma at 1 mg/kg, iv by LC-MS/MS analysis; format: ADME, organism-based; design: route intravenous, dose 1 mg/kg
[21] = AUC (0 to t) in C57BL/6 mouse plasma at 10 mg/kg, IG by LC-MS/MS analysis; format: ADME, organism-based; design: dose 10 mg/kg; details: po
[22] = AUC (0 to infinitive) in C57BL/6 mouse plasma at 0.3 mg/kg, iv by LC-MS/MS analysis; format: ADME, organism-based; design: time infinity, route intravenous, dose 0.3 mg/kg
[23] = AUC (0 to infinitive) in C57BL/6 mouse plasma at 1 mg/kg, iv by LC-MS/MS analysis; format: ADME, organism-based; design: time infinity, route intravenous, dose 1 mg/kg
[24] = Clearance in C57BL/6 mouse plasma at 0.3 mg/kg, iv by LC-MS/MS analysis; format: ADME, organism-based
[25] = Clearance in C57BL/6 mouse plasma at 1 mg/kg, iv by LC-MS/MS analysis; format: ADME, organism-based
[26] = Clearance in C57BL/6 mouse plasma at 10 mg/kg, IG by LC-MS/MS analysis; format: ADME, organism-based; details: po
[27] = MRT in C57BL/6 mouse plasma at 1 mg/kg, iv by LC-MS/MS analysis; format: ADME, organism-based
[28] = MRT in C57BL/6 mouse plasma at 10 mg/kg, IG by LC-MS/MS analysis; format: ADME, organism-based; details: po
[29] = Oral bioavailability in C57BL/6 mouse plasma at 1 mg/kg, IG by LC-MS/MS analysis; format: ADME, organism-based
[30] = system: Mus musculus; assay: Neuroprotective activity in mouse model of transient middle cerebral artery occlusion-induced cerebral ischemia-reperfusion injury assessed as reduction in infarct volume at 1 mg/kg, iv treated for 3 hrs after onset of reperfusion by TTC staining based assay (reference value: 52 +/- 1.7%); format: functional; design: scale not given: the % may be the effect or the level left
[31] = system: Mus musculus; assay: Neuroprotective activity in mouse model of transient middle cerebral artery occlusion-induced cerebral ischemia-reperfusion injury assessed as reduction in infarct volume at 0.3 mg/kg, iv treated for 3 hrs after onset of reperfusion by TTC staining based assay (reference value: 52 +/- 1.7%); format: functional; design: scale not given: the % may be the effect or the level left
[32] = system: Mus musculus; assay: Neuroprotective activity in mouse model of transient middle cerebral artery occlusion-induced cerebral ischemia-reperfusion injury assessed as reduction neurological score at 3 mg/kg, iv treated for 3 hrs after onset of reperfusion by TTC staining based assay (reference value: 2.4 +/- 0.5); format: functional
[33] = system: Mus musculus; assay: Neuroprotective activity in mouse model of transient middle cerebral artery occlusion-induced cerebral ischemia-reperfusion injury assessed as reduction neurological score at 0.3 mg/kg, iv treated for 3 hrs after onset of reperfusion by TTC staining based assay relative to control; format: functional, organism-based
[34] = target: T1, Transient receptor potential cation channel subfamily M member 2; assay: Inhibition of human TRPM2 expressed in HEK293T cells assessed as suppression of H2O2-induced calcium flux at 1 uM measured after 30 mins by Fluo-3/AM assay; format: cell-based

With `O=C(/C=C/c1ccc(-c2cccc(C(F)(F)F)c2)cc1)Nc1ccccc1C(=O)O` the pIC50 [1] was 6.10, the Activity [2] was < 10% and the inhibition [3] was 22.6%. For the same molecule, the inhibition [4] was 14.8%, the inhibition [5] was 7.8% and the Activity [6] was “Active”. The viability at 0.3 µM [7] was 68.7%, the Activity [8] was 80% and the half-life [9] was 1.34 h. For the same molecule, the Cmax [10] was 24300 ng/mL, the half-life [11] was 3.62 h and the Cmax [12] was 168000 ng/mL. The half-life [13] was 0.93 h, the half-life [14] was 1.7 h and the half-life [15] was 1.42 h. The Tmax [16] was 4.8 min, the Tmax [17] was 4.8 min and the Tmax [18] was 0.5 h. It also gave a Cmax [19] of 5070 ng/mL, a Cmax [20] of 13000 ng/mL and an AUC(0-t) [21] of 157000 ng·h/mL. For the same molecule, the AUC(0-inf) [22] was 5450 ng·h/mL, the AUC(0-inf) [23] was 18900 ng·h/mL and the clearance [24] was 0.917 mL/min/kg. The clearance [25] was 0.882 mL/min/kg, the CL/F [26] was 1.04 mL/min/kg and the MRT [27] was 1.7 h. The MRT [28] was 2.25 h, the bioavailability [29] was 84.8% and the Activity [30] was 38.5%. The Activity [31] was 39.8%, the Activity [32] was 1.8 and the Activity [33] was “inactive”. The inhibition [34] was > 45%.
